Source: ChEMBL document CHEMBL4396895, “Identification and Optimization of Novel Cathepsin C Inhibitors Derived from EGFR Inhibitors” (J Med Chem, 2019)
Activity calls are given as the source filed them. The calls are words filed in the database; no cut-off is given here.

What was measured:
[1] = Toxicity in C57BL/6 mouse assessed as effect on WBC level at 60 mg/kg, po administered twice daily for 6 days; type: organism-based; conditions: in vivo, 144 h
Cytochrome P450 2C9 = Cytochrome P450 2C9 (Homo sapiens, UniProt P11712); assay: Inhibition of CYP2C9 (unknown origin); type: ADME
In short: (§1)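 Tested against recombinant human cytochrome P450 isoforms 1A2, 2D6, 3A4, 2C9 and 2C19.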

[2] = Half life in C57BL/6 mouse at 2 mg/kg, iv by LC-MS/MS analysis; type: ADME, organism-based; conditions: in vivo
In short: (§2)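 Male C57BL/6 mice (n = 3) were dosed with a single IV dose of 2 mg/kg or an IP or PO dose of 10 mg/kg. Vehicle: 0.5% Methocel and 0.1% Tween-80 in citrate buffer, pH 3. Blood was drawn by eye puncture at several time points and analysed by LC-MS/MS. Parameters came from noncompartmental analysis of individual animals and are reported as means.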

Cathepsin B = Cathepsin B (Homo sapiens, UniProt P07858); assay: Inhibition of recombinant human C-terminal polyhistidine-tagged cathepsin B (Arg18 to Ile339 residues) expressed in HEK293 cells using Z-Leu-Arg-AMC as substrate preincubated for 30 mins followed by substrate addition and measured after 30 mins
In short: (§3)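 Recombinant human cathepsin was preincubated with compound for 30 min at RT, then reacted with substrate for 30 min. CatB and CatL were read with Z-Leu-Arg-AMC (Ex 380/Em 460 nm). CatS was read with MCA-Arg-Pro-Lys-Pro-Val-Glu-Nva-Trp-Arg-Lys(DNP)-NH2 (Ex 320/Em 405 nm). E-64 served as inhibitor control.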

Mus musculus [3] = assay: In vivo inhibition of CatC in po dosed C57BL/6 mouse blood assessed as reduction in neutrophil elastase activation administered twice daily for 6 days using methoxysuccinyl-Ala-Ala-Pro-Val-AMC as substrate measured up to 90 mins by fluorescence assay; type: functional, organism-based
In short: (§4)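 C57BL/6 mice (20−25 g; n = 10 per group) received oral doses twice daily at 6.7, 20 or 60 mg/kg for 6 days. The vehicle group got 0.5% Methocel and 0.1% Tween-80 in 100 mM citrate buffer, pH 3. Blood was drawn by eye puncture 14 h after the last dose. Bone marrow was flushed from femurs and tibias with ice-cold RPMI 1640. Cells were lysed in 50 mM Tris pH 7.4, 750 mM NaCl, 1% Triton X-100, sonicated on ice and stored at −80 °C. Lysates were diluted by protein content, with blood diluted 5-fold more than marrow. Kinetics were followed for up to 90 min. Results are % of the vehicle mean.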

Mus musculus [4] = assay: Protection against C57BL/6 mouse model of caerulein-induced acute pancreatitis assessed as reduction in CatC activity at 20 mg/kg, po pretreated twice daily for 6 days followed by caerulein-challenge at 1 hr interval for 8 hrs and measured 1 hr post-last caerulein-challenge
[5] = Cmax in C57BL/6 mouse at 10 mg/kg, ip by LC-MS/MS analysis; type: ADME, organism-based; set-up: dose 10 mg/kg, route intraperitoneal; conditions: in vivo; in short: as §2
[6] = target: Epidermal growth factor receptor (Homo sapiens, UniProt P00533); assay: Inhibition of EGFR (unknown origin) up to 10 uM using biotin-labelled peptide as substrate preincubated for 2 hrs followed by substrate addition and measured after 30 mins by HTRF FRET assay
In short: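 EGFR WT was used at 0.1 nM final in 50 mM HEPES pH 7.0, 0.02% NaN3, 0.01% BSA, 0.1 mM orthovanadate, 10 mM MgCl2, 2.5 mM DTT, 6.25 nM SEB. It was preincubated with compound for 2 h. Biotin-peptide (1.4 μM) and ATP (20 μM) were then added for 30 min at RT. Read-out was HTRF/TR-FRET (Ex 320, Em 615/665 nm) with a sigmoidal curve fit.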

[7] = Intrinsic clearance in mouse liver microsomes assessed per mg protein measured after 60 mins in presence of NADPH by LC-MS/MS analysis; type: ADME, Microsome; conditions: read-out: CLH
Procathepsin L = Procathepsin L (Homo sapiens, UniProt P07711); assay: Inhibition of recombinant human C-terminal His6-tagged cathepsin L (Glu113 to Val333 and Ala114 to Val333 residues) expressed in mouse myeloma cells using Z-Leu-Arg-AMC as substrate preincubated for 30 mins followed by substrate addition and measured after 30 mins; in short: as §3
[8] = Oral bioavailability in C57BL/6 mouse at 10 mg/kg by LC-MS/MS analysis; type: ADME, organism-based; conditions: in vivo; in short: as §2
[9] = Toxicity in C57BL/6 mouse at 60 mg/kg, po administered twice daily for 6 days; type: organism-based; conditions: in vivo, 144 h
Mus musculus [10] = assay: In vivo inhibition of CatC in C57BL/6 mouse blood at 20 mg/kg, po single dose using Gly-Phe-AFC as substrate measured 15 mins post dose for up to 90 mins by fluorescence assay relative to control; conditions: C57BL/6, Blood
Mus musculus [11] = assay: In vivo inhibition of CatC in po dosed C57BL/6 mouse blood administered twice daily for 6 days using Gly-Phe-AFC as substrate measured up to 90 mins by fluorescence assay; type: functional, organism-based; in short: as §4
[12] = Tmax in C57BL/6 mouse at 10 mg/kg, po by LC-MS/MS analysis; type: ADME, organism-based; conditions: in vivo; in short: as §2
[13] = Half life in C57BL/6 mouse at 10 mg/kg, ip by LC-MS/MS analysis; type: ADME, organism-based; conditions: in vivo; in short: as §2
Dipeptidyl peptidase 1 = Dipeptidyl peptidase 1 (Homo sapiens, UniProt P53634); assay: Inhibition of CatL-activated recombinant human C-terminal His10-tagged cathepsin C (25 to 463 residues) expressed in mouse myeloma cells using Gly-Phe-AFC as substrate preincubated for 3 hrs followed by substrate addition and measured after 60 mins; type: cell-free
In short: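 Activated rhCatC was diluted to 4.4 nM in 25 mM MES, 50 mM NaCl, 5 mM DTT, 0.01% Triton X-100, pH 6.0. It was preincubated with compound (added in 10% DMSO) for 3 h at RT. Gly-Phe-AFC was then added to 100 μM final and read as fluorescence after 60 min. IC50 came from a sigmoidal nonlinear fit; values are means of at least two experiments.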

[14] = Intrinsic clearance in human liver microsomes assessed per mg protein measured after 60 mins in presence of NADPH by LC-MS/MS analysis; type: ADME, Microsome; conditions: read-out: CLH
Mus musculus [15] = assay: In vivo inhibition of CatC in po dosed C57BL/6 mouse bone marrow administered twice daily for 6 days using Gly-Phe-AFC as substrate measured up to 90 mins by fluorescence assay; type: functional, organism-based; in short: as §4
Cytochrome P450 3A4 = Cytochrome P450 3A4 (Homo sapiens, UniProt P08684); assay: Inhibition of CYP3A4 (unknown origin); type: ADME; in short: as §1
Cathepsin S = Cathepsin S (Homo sapiens, UniProt P25774); assay: Inhibition of recombinant human C-terminal polyhistidine-tagged cathepsin S (Met1 to Ile331 residues) expressed in HEK293 cells using MCA-Arg-Pro-Lys-Pro-Val-Glu-NVAL-Trp-Arg-Lys(DNP)-NH2 as substrate preincubated for 30 mins followed by substrate addition and measured after 30 mins; in short: as §3

IC50 (Cytochrome P450 2C9): > 10 µM
half-life [2]: 1.62 h
IC50 (Cathepsin B): 3 to 10 µM
Cmax [5]: 766 ng/mL
inhibition [6]: inactive
microsomal CLint [7]: 10.8 µL/min/mg
IC50 (Procathepsin L): 3 to 10 µM
bioavailability [8]: 22.3%
Tmax [12]: 0.5 h
half-life [13]: 1.19 h
IC50 (Dipeptidyl peptidase 1): 0.017 to 0.0173 µM
microsomal CLint [14]: 1.8 µL/min/mg
IC50 (Cytochrome P450 3A4): > 10 µM
IC50 (Cathepsin S): > 10 µM
SMILES: C=CC(=O)Nc1cc(Oc2nc(Nc3ccc(N4CCN(C)CC4)cc3OC)ccc2N2CCCCC2)ccc1C
Activity [1]: Non-Toxic
inhibition (Mus musculus [3]): Dose-dependent effect
Activity (Mus musculus [4]): Active
Activity [9]: Non-Toxic
inhibition in vivo at 20 mg/kg (Mus musculus [10]): 75%
inhibition (Mus musculus [11]): Dose-dependent effect
inhibition (Mus musculus [15]): Dose-dependent effect
